Active and inactive are the calls of the source. The rule behind the calls is not given here.

This note sets out measurements from ChEMBL document CHEMBL1146566, “Antioxidant chalcone glycosides and flavanones from Maclura (Chlorophora) tinctoria” (J Nat Prod, 2003).

Assay [1] is described as follows: Antioxidant activity assessed as trolox equivalents of ABTS radical scavenging activity by TEAC assay. It is filed as functional. An outline of the steps:
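ABTS radical cation made from 7 mM ABTS and 2.45 mM potassium persulfate, 12 h dark at room temperature, diluted in PBS pH 7.4 to A734 0.70, equilibrated at 30 °C. Samples in methanol at 0.3–2 mM stock levels, 10 μL plus 1 mL ABTS. % inhibition of A734 versus methanol blank plotted against concentration, in triplicate. TEAC = Trolox concentration equivalent to 1 mM compound; quercetin as reference.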

The nature of assay [2]: Antioxidant activity assessed as autoxidation of linoleic acid by beta-carotene autoxidation assay. It is filed as functional. The essentials: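 Linoleic acid (20 mg), Tween 20 (200 mg) and β-carotene (2 mg in 10 mL CHCl3) mixed, CHCl3 removed, 50 mL oxygen-saturated water added. Samples oxidised at 50 °C for 3 h, A470 read at intervals. AA = [1 − (A0 − At)/(A00 − A0t)] × 100 versus no-compound control, reported at 60 and 120 min; BHT as control substance.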

On to `O=C1C[C@@H](c2ccc(O)cc2)Oc2cc(O)cc(O)c21`, for which the Activity in assay [1] was determined as 0.77 mM.

Take `CC(=O)OC[C@H]1O[C@@H](Oc2ccc(C(=O)/C=C/c3ccc(O)cc3)c(O)c2O)[C@H](OC(=O)/C=C/c2ccc(O)cc2)[C@@H](O)[C@@H]1O`: in assay [1], the Activity was determined as 1.71 mM. The result in assay [2] was Active.

In the case of `CC(C)=CCc1c(O[C@@H]2O[C@H](CO)[C@@H](O)[C@H](O)[C@H]2O)ccc(C(=O)/C=C/c2ccc(O)cc2)c1O`, the Activity in assay [1] was 2.26 mM. In addition, the outcome in assay [2] was Active.

For `O=C1C[C@@H](c2ccc(O)c(O)c2)Oc2cc(O[C@@H]3O[C@H](CO)[C@@H](O)[C@H](O)[C@H]3O)cc(O)c21`, in assay [1], the Activity was 1.26 mM.

Take `O=C1C[C@@H](c2ccc(O[C@@H]3O[C@H](CO)[C@@H](O)[C@H](O)[C@H]3O)cc2)Oc2cc(O)cc(O)c21`: in assay [1], the Activity stood at 0.782 mM.

In the case of `O=c1c(O)c(-c2ccc(O)c(O)c2)oc2cc(O)cc(O)c12`, in assay [1], the Activity is 2.6 mM.

Turning to `O=C(/C=C/c1ccc(O)cc1)O[C@H]1[C@H](Oc2ccc(C(=O)/C=C/c3ccc(O)cc3)c(O)c2O)O[C@H](CO)[C@@H](O)[C@@H]1O`, in assay [1], the Activity amounted to 1.93 mM. In addition, the result in assay [2] was Active.

For the compound `CC(=O)O[C@H]1[C@H](Oc2ccc(C(=O)/C=C/c3ccc(O)cc3)c(O)c2O)O[C@H](COC(=O)/C=C/c2ccccc2)[C@@H](O)[C@@H]1O`, in assay [1], the Activity stood at 1.6 mM. In addition, the result in assay [2] was Active.
